SENP1 FRET inh: human SENP1 catalytic domain inhibitors, primary screen, biochemical, FRET, uHTS; 360,000 compounds, 0.21% hits; AID 624204, 2012; inhibition, % at 10 µM; recombinant SENP1 catalytic domain, CyPet-SUMO1-YPet FRET cleavage;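 active means inhibition at least 30% at 10 µM, raw YFP signal under a set limit, fluorescence ratio 0.5 to 1.5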;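 further: 0% = enzyme with DMSO and 100% = no enzyme wells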
Target sequence (Q9P0U3 419-644 limits assumed): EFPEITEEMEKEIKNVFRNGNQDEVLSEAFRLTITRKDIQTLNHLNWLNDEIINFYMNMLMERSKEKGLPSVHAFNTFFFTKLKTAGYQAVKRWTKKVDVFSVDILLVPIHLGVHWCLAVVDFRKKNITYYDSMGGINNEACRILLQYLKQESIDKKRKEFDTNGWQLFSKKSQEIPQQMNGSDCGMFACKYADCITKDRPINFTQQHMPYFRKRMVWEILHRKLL
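material = recombinant human SENP1 catalytic domain, His6-tagged | quantity = 20 pM enzyme | reagent = 25 nM SUMO1 FRET substrate | compound dosing = 10 µM single point, 0.5% DMSO | timing = 50 min enzyme reaction, room temperature, light-protected | detection = FRET, CFP and YFP emission | control set = no-enzyme low, enzyme-DMSO high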
ATG4B inh: ATG4B protease inhibitors, primary screen, biochemical, fluorescence, uHTS. Cysteine protease ATG4B (Homo sapiens), Q9Y4P1. ATG4B cleavage of LC3-PLA2, NBD-HPC fluorescence, 1 h. inhibition, % at 8.33 µM. 340,000 compounds, 0.51% hits; in the data active means inhibition above about 40%
Target sequence (Q9Y4P1 whole entry, looked up): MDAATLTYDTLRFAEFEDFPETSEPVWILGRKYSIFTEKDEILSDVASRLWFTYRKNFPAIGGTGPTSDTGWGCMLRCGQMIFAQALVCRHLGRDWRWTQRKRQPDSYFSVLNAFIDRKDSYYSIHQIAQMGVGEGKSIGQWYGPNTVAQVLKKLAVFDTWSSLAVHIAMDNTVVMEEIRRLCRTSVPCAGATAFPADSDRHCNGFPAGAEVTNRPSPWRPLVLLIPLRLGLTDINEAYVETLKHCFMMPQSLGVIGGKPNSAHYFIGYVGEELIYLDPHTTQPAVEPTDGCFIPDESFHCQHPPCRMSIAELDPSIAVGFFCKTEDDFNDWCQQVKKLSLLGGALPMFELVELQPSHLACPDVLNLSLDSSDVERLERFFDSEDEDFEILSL
Rpn11 inh: Rpn11 (PSMD14) deubiquitinase inhibitors, primary screen, biochemical, fluorescence polarization, uHTS | 26S proteasome non-ATPase regulatory subunit 14 (Homo sapiens), O00487 | human 26S proteasome, Ub4-pepOG fluorescence polarization; 20S core pre-blocked with epoxomicin | inhibition, % at 20 µM | 360,000 compounds, 0.59% hits | AID 588493, 2011;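 active means inhibition at 20 µM, scaled to each plate's controls, above about 33%, limit read from the data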
TPT1 inhibitor: Candida albicans TPT1 enzyme inhibitors, primary screen, biochemical, fluorescence polarization; tRNA 2'-phosphotransferase TPT1 (Candida albicans SC5314); recombinant caTPT1, FP RNA substrate dephosphorylation; inhibition, % at 5 µM; 300,000 compounds, 0.81% hits;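 active means inhibition above the mean of all tested compounds plus 3 SD, set per screening campaign, cut at about 24% in these data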;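 further: plate controls were DMSO alone for no effect and ferristatin control at 100 nM for full effect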
HNF4A DNA FP: change in binding of human HNF4A to DNA, primary screen, biochemical, fluorescence polarization, FITC-DNA; 1 h; activity change, % at 10 µM; 360,000 compounds, 0.3% hits; AID 1224865, 2016; in the data active means activity change above about 30%, passing the limit was not always enough
CSN deneddyl inh: inhibitors of CSN-mediated cullin deneddylation, primary screen, biochemical, fluorescence polarization, uHTS | Purified CSN, SCF-Nedd8-OG deneddylation | inhibition, % at 12.5 µM | 360,000 compounds, 0.38% hits | AID 651999, 2013;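 active means pattern-corrected inhibition above about 35%, with an unprinted fluorescence ratio check between 0.5 and 1.5, limit read from the data, passing the limit was not always enough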;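 further: 0% = enzyme with substrate and 100% = substrate without enzyme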
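Assay system: Purified human Csn5 enzyme expressed in HEK293T cells | Amount: Enzyme 0.24 nM | Measured by: Fluorescence polarization readout | Medium: Tris/NaCl/DTT buffer, pH 7.5 | Compound dosing: One concentration, 12.5 µM, 0.25% DMSO | Times: 90 min incubation of compound, enzyme and substrate at room temperature | Control set: no-enzyme wells high, enzyme-with-substrate wells low | Read-out: % inhibition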
An asterisk follows results filed as active; . = not tested or not shown. Sampled rows, rich in hits. Any-hit rate of the full collection: about 2%.

SMILES | SENP1 FRET inh | ATG4B inh | Rpn11 inh | TPT1 inhibitor | HNF4A DNA FP | CSN deneddyl inh
C[C@H]1CN([C@@H](C)CO)S(=O)(=O)c2ccc(Br)cc2O[C@@H]1CN(C)C(=O)CCN1CCCCC1 | -2 | . | 2 | . | 2 | -6
COc1ccc(CC(=O)NNS(=O)(=O)c2cccc([N+](=O)[O-])c2)cc1OC | 4 | -3 | 3 | -1 | 1 | -5
COc1ccc2c(c1)C(=O)O[C@@H](c1ccccc1)C[C@@H](O)C(=O)CC2 | 2 | . | . | . | 2 | 87*
COC(=O)c1sc(N2C(=O)C(O)=C(C(=O)c3ccc(C)o3)C2c2ccco2)nc1C (stereo not given) | -67 | 0 | 15 | 8 | -1 | 1
CCOc1cc(C#N)c(NC(=O)Cn2nnc3ccccc32)cc1OCC | 0 | -8 | -2 | 2 | 34* | -3
O=C1C=CC(=Nc2ccc3c(c2)Cc2ccccc2-3)O1 | -1 | -8 | 2 | . | 4 | -1
Nc1c(C(=O)Nc2ccc(S(=O)(=O)N3CCCC3)cc2)sc2nc3ccc(OC(F)(F)F)cc3cc12 | 3 | -4 | . | 18 | 43* | 15
CC1CCCCC1NC(=O)C1CCC(CNS(=O)(=O)c2ccc3c(c2)C(C)(C)C(=O)N3C)CC1 (stereo not given) | -1 | . | 4 | . | -1 | 0
CCN(C(=O)c1cccs1)C1CCS(=O)(=O)C1 (stereo not given) | 0 | 2 | -5 | . | 3 | -6
COc1cc(CN2CC(=O)N(c3ccc(C)cc3)C2=S)cc(OC)c1OC | 1 | -9 | 6 | -3 | 1 | 0
CCOC(=O)CC1C(=O)NCCN1c1nc2ccc(C)cn2c(=O)c1/C=C1\SC(=S)N(CC(C)C)C1=O (stereo not given) | -14 | -10 | . | 122* | 85 | 91
CCN1/C(=C/C=C/c2oc3ccc4ccccc4c3[n+]2CC)Oc2ccc3ccccc3c21 | . | 91* | . | 15 | . | .
COc1cc(-c2cnc3c(NC=O)cc(-c4ccc(N5CCN(C)CC5)cc4)cn23)cc(OC)c1OC | 21 | . | 17 | . | 12 | 7
O=C(NC1CCCC1)C1c2ccccc2OCC(=O)N1Cc1ccc2c(c1)OCO2 (stereo not given) | 1 | . | . | . | -1 | 2
Cc1ccc(C(=O)/C=C/c2cn(CN3CCN(C)CC3)c3ccccc23)cc1 | -23 | -6 | 16 | 12 | 5 | 2
Nc1ccc(S(=O)(=O)N2CCc3ccccc32)cc1 | -3 | -1 | -22 | 0 | 85* | 0
N#Cc1ccc(OS(=O)(=O)c2ccc(-c3ccon3)s2)cc1 | 2 | -2 | -1 | -1 | 1 | -3
CCOc1ccc(C(=O)c2ccccc2C(=O)O)cc1OCC | 2 | -4 | 6 | -6 | 0 | 57*
C=CCn1c(SCc2ccc3c(c2)OCO3)nc2scc(-c3ccco3)c2c1=O | -9 | 4 | 21 | 0 | -24 | 57*
O=[N+]([O-])c1cc(/C=N/N/C(=N/c2ccccn2)c2ccccn2)ccc1O | 34* | -6 | 0 | -2 | 2 | -4
CCC(CC)c1nnc(NC(=O)c2cc([N+](=O)[O-])ccc2N2CCCCC2)s1 | -2 | -8 | 4 | 1 | -1 | 47*
COc1ccc(N2CCN(C(=O)c3ccc(N(C)S(=O)(=O)c4ccc(C)cc4)cc3)CC2)cc1 | 1 | -1 | 2 | -3 | 4 | -7
COc1ccc(C2CC(c3ccccc3O)=NN2c2ccccc2)cc1 (stereo not given) | -43 | -4 | 0 | -3 | -2 | 2
CCOC(=O)C1=C(CSc2nc(-c3ccccc3)ccc2C#N)OC(N)=C(C#N)C1c1ccccc1 (stereo not given) | -16 | -2 | . | 21 | 39* | 39*
CSc1nnnn1CCn1nnnc1SC | 1 | 0 | -4 | -2 | -5 | 51*
SMILES | SENP1 FRET inh | ATG4B inh | Rpn11 inh | TPT1 inhibitor | HNF4A DNA FP | CSN deneddyl inh
CC12CCC3c4ccccc4CCC3(CO1)C2 (stereo not given) | 1 | . | -3 | . | -1 | -2
Cn1cnnc1SCC(=O)Nc1ccc(OCc2ccccc2)cc1 | -2 | -13 | 7 | -3 | 3 | 50*
O=C1NC[C@H](CCCCN2CCN(CC3CCCCC3)C(=O)C2=O)N(Cc2ccccc2)C1=O | 3 | . | . | . | -3 | -2
COc1ccc(N(CC(=O)NCc2ccc(F)cc2)C(=O)c2snc(C(N)=O)c2N)cc1OC | 2 | 10 | 1 | 0 | -1 | 3
CCCC(NC(=O)CCc1c(C)c2cc3c(C)c(C)oc3cc2oc1=O)C(=O)NC(Cc1ccc(Cl)cc1)C(=O)O (stereo not given) | -80 | . | -3 | . | 5 | 37*
CC(C)n1cc(/C=C/c2cc[n+](C)cc2)c2ccccc21 | -24 | -10 | . | . | 67 | -74
O=C(Cc1ccccc1)NCC(=O)OCc1cccc([N+](=O)[O-])c1 | 0 | -7 | 4 | 2 | 1 | 38*
CC(Oc1ccccc1Cl)C(=O)N(Cc1ccco1)C1CCS(=O)(=O)C1 (stereo not given) | 2 | -1 | 5 | -2 | 31* | 7
CN1CCC(=NNC(=O)C(=O)Nc2cccc(Br)c2)CC1 | 0 | -1 | 0 | -8 | 31* | -1
O=C(c1ccc(Br)o1)N1CCC(Cc2ccccc2)CC1 | 2 | 9 | -8 | 1 | 5 | 93*
COc1ccc(N2CCN(C(=O)C(=O)c3cc(OC)c(OC)c(OC)c3)CC2)cc1 | 3 | . | . | . | 0 | 2
Cc1ccn2c(NC3CCCCC3)c(-c3cccc(SC4CCCCC4)c3)nc2c1 | -18 | 11 | 20 | . | 11 | 5
CCOC(=O)C1=C(C)N=c2s/c(=C\c3ccc(OC(C)=O)cc3)c(=O)n2C1/C=C/c1ccccc1 (stereo not given) | -13 | -4 | 6 | 2 | 36* | 2
Cc1cc(C)c(O)c(-c2cc(C(=O)Nc3cccnc3)[nH]n2)c1 | 1 | -11 | -2 | 0 | 3 | -1
O=C(OCc1cc(=O)n2c(n1)sc1ccccc12)c1ccc2c(=O)n3c(nc2c1)CCC3 | -23 | 1 | 8 | -1 | -39 | 36*
CCOC(=O)C1=C(C)N=c2s/c(=C\c3ccc(OCC(=O)O)cc3)c(=O)n2C1c1ccc(OC(C)C)cc1 (stereo not given) | -21 | 31 | 17 | 3 | 0 | 7
CC(C)(C)n1nnnc1C(C1CC1)N1CCN(C/C=C/c2ccccc2)CC1 (stereo not given) | 0 | . | 7 | . | 2 | 51*
COCCCn1c(=O)/c(=C\c2ccccc2OC(F)F)s/c1=C(/C#N)C(=O)NC(C)C | 3 | -3 | . | 4 | 22 | 36*
O=S(=O)(N=C1C=CC(=NS(=O)(=O)c2ccccc2)c2ccccc21)c1ccccc1 | 60* | . | 34 | . | 2 | 10
CCCCN(C)c1c(C)nc2ccc(C(=O)N3CCN(C(C)=O)CC3)cn12 | 1 | . | 1 | . | -1 | 7
